This is an account of results in ChEMBL document CHEMBL3351863, “Optimization of 2-phenyl-pyrimidine-4-carboxamides towards potent, orally bioavailable and selective P2Y(12) antagonists for inhibition of platelet aggregation” (Bioorg Med Chem Lett, 2014).

Data set [1] in a line: Potency shift, ratio of IC50 for inhibition of ADP-induced platelet aggregation in human platelet rich plasma to IC50 for displacement of [3H]-2-methyl-thio-adenosine 5'-diphosphate from human recombinant P2Y12 expressed in CHO cell membranes.
In data set [2] the test system is Platelet. As to the kind of experiment: Inhibition of ADP-induced platelet aggregation in human platelet rich plasma assessed as remaining activity at 500 nM by in-vitro light transmission aggregometry assay. It is filed as functional. A digest of the protocol: (§1)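 Light transmission aggregometry in human platelet-rich plasma; compound incubated, aggregation triggered with 3 µM ADP; remaining activity (RA) recorded at a single compound level (1000, 500 or 100 nM).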

The target in data set [3] is Voltage-gated inwardly rectifying potassium channel KCNH2 (Homo sapiens, UniProt Q12809). As to the kind of experiment: Inhibition of human ERG expressed in HEK cells by patch-clamp assay. It is filed as cell-based. The settings on record: hek293.
Data set [4] can be described thus: Solubility in neutral pH. The format is physicochemical.
Data set [5] relates to Liver microsome. As to the kind of experiment: Metabolic stability assay in rat liver microsomes assessed as parent drug disappearance at 1 uM after 20 mins by HPLC and mass spectrometry method. The format is ADME.
A further data set deals with P2Y purinoceptor 12 (Homo sapiens, UniProt Q9H244). As to the kind of experiment: Displacement of [3H]-2-methyl-thio-adenosine 5'-diphosphate from human recombinant P2Y12 expressed in CHO cell membranes by scintillation counting method. In short, it runs like this:
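CHO cells expressing recombinant P2Y₁₂ receptors, incubated with tritium-labeled 2-methyl-thio-adenosine 5'-diphosphate plus test compound; IC₅₀ from displacement curves, each point in triplicate; reference compound run with every compound set, and set re-analyzed if its IC₅₀ fell outside pre-set 95% confidence interval.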

Data set [6] deals with T1, Cytochrome P450 3A4 (Homo sapiens, UniProt P08684). As to the kind of experiment: Inhibition of CYP3A4 in human liver microsomes assessed as reduction in midazolam 1'-hydroxylation. It is filed as ADME.
For data set [7], the system named is Liver microsome. As to the kind of experiment: Metabolic stability assay in human liver microsomes assessed as parent drug disappearance at 1 uM after 20 mins by HPLC and mass spectrometry method. It is filed as ADME.
A further data set has as its target Cytochrome P450 2D6 (Homo sapiens, UniProt P10635). As to the kind of experiment: Inhibition of CYP2D6 in human liver microsomes assessed as reduction in dextromethorphan-O demethylation. The format is ADME.
Another data set deals with Cytochrome P450 2C9 (Homo sapiens, UniProt P11712). As to the kind of experiment: Inhibition of CYP2C9 in human liver microsomes assessed as reduction in diclofenac 4'-hydroxylation. It is filed as ADME.
In data set [8] the target is T1, Cytochrome P450 3A4. As to the kind of experiment: Inhibition of CYP3A4 in human liver microsomes assessed as reduction in testosterone 6beta-hydroxylation. It is filed as ADME.
Data set [9] in a line: Solubility in basic pH. It is filed as physicochemical.
Data set [10] has as its system Platelet. As to the kind of experiment: Inhibition of ADP-induced platelet aggregation in human platelet rich plasma by in-vitro light transmission aggregometry assay. It is filed as functional. In short, it runs like this:
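Human platelet-rich plasma incubated with compound, aggregation induced by 3 µM ADP and read by light transmission aggregometry; IC₅₀ derived from concentration–response curve.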

For data set [11], the system named is Platelet. As to the kind of experiment: Inhibition of ADP-induced platelet aggregation in human platelet rich plasma assessed as remaining activity at 100 nM by in-vitro light transmission aggregometry assay. It is filed as functional. A digest of the protocol:
as §1

Molecules are shown by their SMILES.

Sequence of Cytochrome P450 2D6 (P10635 whole entry): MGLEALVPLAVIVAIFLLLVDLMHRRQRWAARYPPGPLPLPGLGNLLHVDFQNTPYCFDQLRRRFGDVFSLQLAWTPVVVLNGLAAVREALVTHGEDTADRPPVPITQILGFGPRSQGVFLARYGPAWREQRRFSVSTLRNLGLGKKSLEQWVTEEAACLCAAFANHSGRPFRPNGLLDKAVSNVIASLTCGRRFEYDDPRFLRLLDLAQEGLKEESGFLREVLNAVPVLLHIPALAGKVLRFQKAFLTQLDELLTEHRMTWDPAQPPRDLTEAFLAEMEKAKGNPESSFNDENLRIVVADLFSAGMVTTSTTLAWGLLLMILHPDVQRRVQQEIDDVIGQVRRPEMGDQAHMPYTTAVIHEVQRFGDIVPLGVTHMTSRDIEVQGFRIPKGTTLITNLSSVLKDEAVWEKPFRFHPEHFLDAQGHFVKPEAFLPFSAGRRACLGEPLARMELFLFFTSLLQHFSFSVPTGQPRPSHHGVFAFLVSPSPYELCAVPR
Sequence of Cytochrome P450 2C9 (P11712 whole entry): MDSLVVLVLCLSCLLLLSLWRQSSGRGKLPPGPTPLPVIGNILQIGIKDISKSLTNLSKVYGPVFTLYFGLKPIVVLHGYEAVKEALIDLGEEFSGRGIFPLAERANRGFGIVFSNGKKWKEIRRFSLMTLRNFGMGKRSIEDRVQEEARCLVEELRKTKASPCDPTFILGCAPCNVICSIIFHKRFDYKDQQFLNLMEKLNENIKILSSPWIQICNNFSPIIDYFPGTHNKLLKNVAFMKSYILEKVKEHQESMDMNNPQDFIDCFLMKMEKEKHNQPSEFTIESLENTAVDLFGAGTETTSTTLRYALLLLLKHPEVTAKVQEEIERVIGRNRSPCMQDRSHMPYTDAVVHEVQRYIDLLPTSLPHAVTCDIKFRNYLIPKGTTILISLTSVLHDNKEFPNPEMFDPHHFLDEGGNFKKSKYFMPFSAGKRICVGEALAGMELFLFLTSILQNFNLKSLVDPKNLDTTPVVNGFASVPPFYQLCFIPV
Sequence of P2Y purinoceptor 12 (Q9H244 whole entry): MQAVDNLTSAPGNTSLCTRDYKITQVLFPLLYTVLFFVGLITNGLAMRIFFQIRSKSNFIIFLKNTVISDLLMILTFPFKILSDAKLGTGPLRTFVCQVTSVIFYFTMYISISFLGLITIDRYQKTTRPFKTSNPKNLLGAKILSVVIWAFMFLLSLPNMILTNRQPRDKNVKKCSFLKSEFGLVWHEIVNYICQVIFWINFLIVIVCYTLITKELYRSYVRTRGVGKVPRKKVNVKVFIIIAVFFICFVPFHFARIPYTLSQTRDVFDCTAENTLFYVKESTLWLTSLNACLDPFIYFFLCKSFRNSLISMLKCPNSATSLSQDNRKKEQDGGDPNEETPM
T1 sequence (P08684 whole entry): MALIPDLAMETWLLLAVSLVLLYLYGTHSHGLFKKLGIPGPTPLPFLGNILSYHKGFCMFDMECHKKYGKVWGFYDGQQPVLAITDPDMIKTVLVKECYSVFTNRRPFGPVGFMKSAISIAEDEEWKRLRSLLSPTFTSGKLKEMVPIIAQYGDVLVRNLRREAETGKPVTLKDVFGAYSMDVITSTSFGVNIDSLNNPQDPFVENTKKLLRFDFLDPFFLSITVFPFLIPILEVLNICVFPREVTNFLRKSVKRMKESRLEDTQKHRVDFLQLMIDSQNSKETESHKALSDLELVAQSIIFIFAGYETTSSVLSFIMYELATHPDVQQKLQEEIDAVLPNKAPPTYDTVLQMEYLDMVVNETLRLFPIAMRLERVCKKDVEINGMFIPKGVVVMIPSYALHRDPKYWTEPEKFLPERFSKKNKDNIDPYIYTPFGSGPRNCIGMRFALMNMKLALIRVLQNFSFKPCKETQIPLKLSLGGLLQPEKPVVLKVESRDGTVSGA
Sequence of Voltage-gated inwardly rectifying potassium channel KCNH2 (Q12809 whole entry): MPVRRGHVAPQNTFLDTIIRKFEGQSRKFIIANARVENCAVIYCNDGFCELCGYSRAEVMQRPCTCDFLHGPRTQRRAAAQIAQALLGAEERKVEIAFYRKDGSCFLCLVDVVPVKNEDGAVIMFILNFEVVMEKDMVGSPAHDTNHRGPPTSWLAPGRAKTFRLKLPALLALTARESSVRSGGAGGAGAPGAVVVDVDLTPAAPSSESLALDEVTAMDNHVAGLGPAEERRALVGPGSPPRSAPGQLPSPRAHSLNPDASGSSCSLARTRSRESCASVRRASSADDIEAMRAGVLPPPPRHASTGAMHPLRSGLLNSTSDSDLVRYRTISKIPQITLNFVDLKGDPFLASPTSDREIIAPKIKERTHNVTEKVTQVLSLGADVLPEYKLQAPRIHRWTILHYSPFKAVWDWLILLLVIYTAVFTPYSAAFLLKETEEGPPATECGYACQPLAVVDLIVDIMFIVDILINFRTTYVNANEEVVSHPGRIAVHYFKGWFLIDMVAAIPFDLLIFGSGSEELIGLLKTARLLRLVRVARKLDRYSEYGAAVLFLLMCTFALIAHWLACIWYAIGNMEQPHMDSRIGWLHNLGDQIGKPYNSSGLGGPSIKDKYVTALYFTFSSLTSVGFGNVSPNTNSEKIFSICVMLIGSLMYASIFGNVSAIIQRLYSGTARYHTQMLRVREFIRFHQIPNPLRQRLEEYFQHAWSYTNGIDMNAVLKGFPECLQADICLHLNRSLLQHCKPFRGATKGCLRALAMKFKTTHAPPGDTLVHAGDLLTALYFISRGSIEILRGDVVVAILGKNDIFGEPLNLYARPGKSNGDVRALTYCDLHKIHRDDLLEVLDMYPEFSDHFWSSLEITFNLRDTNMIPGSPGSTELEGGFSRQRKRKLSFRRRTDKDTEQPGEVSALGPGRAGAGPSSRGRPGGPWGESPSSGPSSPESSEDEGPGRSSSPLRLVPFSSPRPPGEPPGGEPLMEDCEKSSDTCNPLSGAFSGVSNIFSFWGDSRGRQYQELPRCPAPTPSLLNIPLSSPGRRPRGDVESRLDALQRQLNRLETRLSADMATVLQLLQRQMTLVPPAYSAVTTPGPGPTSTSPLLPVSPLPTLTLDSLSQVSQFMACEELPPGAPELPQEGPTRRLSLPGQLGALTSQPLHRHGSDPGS

Consider `CCOC(=O)N1CCN(C(=O)[C@H](CCC(=O)O)NC(=O)c2cc(-c3ccc(OC)cc3)nc(-c3ccccc3)n2)CC1`, for which the “Ratio IC50” value in data set [1] is on record as 17. Besides, the Activity in the data set with Platelet [2] stood at 30%. Also, the “inhibition (INH)” value (in data set [3]; on Cytochrome P450 3A4 [6]; on Cytochrome P450 2D6; on Cytochrome P450 2C9; on Cytochrome P450 3A4 [8]) was “Not Active” in each case. Further, the solubility result in [4] and in data set [9] was “soluble” in each case. The Stability entry in the data set with Liver microsome [5] and in the data set on Liver microsome [7] was “Stable” throughout. The IC50 on P2Y purinoceptor 12 was found to be 0.031 µM; in the data set on Platelet [10] (Homo sapiens, Platelet, Plasma) it was 0.523 µM.
`CCOC(=O)N1CCN(C(=O)[C@H](CCC(=O)O)NC(=O)c2cc(N3CCOCC3)nc(-c3ccccc3)n2)CC1`: the Activity in the data set on Platelet [2] is reported as below 30%; in the data set on Platelet [11], below 70%. Moreover, the “inhibition (INH)” value (in data set [3]; at Cytochrome P450 3A4 [6]; at Cytochrome P450 2D6; on Cytochrome P450 2C9; at Cytochrome P450 3A4 [8]) was “Not Active” each time. Also, the solubility result in [4] and in [9] was “soluble” in each case. The Stability entry in the data set on Liver microsome [5] and in the data set with Liver microsome [7] was “Stable” in each case.
For `CCOC(=O)N1CCN(C(=O)[C@H](CCC(=O)O)NC(=O)c2cc([C@H]3C[C@@H]3CO)nc(-c3ccccc3)n2)CC1` (racemic), the “Ratio IC50” value in data set [1] came to 3.1. The Activity in the data set on Platelet [2] is listed as below 30%; with Platelet [11] it was below 70%. Besides, the “inhibition (INH)” value (in data set [3]; on Cytochrome P450 3A4 [6]; at Cytochrome P450 2D6; at Cytochrome P450 2C9; at Cytochrome P450 3A4 [8]) was “Not Active” in each case. Further, the solubility result in [4] and in data set [9] was “soluble” each time. The Stability entry in the data set on Liver microsome [5] and in the data set on Liver microsome [7] was “Stable” throughout. For the same molecule, the concentration for half-maximal inhibition (IC50) on P2Y purinoceptor 12 amounted to 0.023 µM; with Platelet [10] (Homo sapiens, Platelet, Plasma), 0.071 µM.
For `CCOC(=O)N1CCN(C(=O)[C@H](CCC(=O)O)NC(=O)c2cc(C(C)(C)CO)nc(-c3ccccc3)n2)CC1`, in [1], the “Ratio IC50” value was found to be 5.8. Also, the Activity is below 30% in the data set on Platelet [2] and below 70% in the data set on Platelet [11]. Also, the “inhibition (INH)” value (in data set [3]; at Cytochrome P450 3A4 [6]; on Cytochrome P450 2D6; at Cytochrome P450 2C9; on Cytochrome P450 3A4 [8]) was “Not Active” throughout. In addition, the solubility result in data set [4] and in data set [9] was “soluble” each time. Moreover, the Stability result in the data set on Liver microsome [5] and in the data set with Liver microsome [7] was “Stable” each time. Besides, the IC50 on P2Y purinoceptor 12 is 0.021 µM; with Platelet [10] (Homo sapiens, Platelet, Plasma) it was 0.121 µM.
Take `CCOC(=O)N1CCN(C(=O)[C@H](CCC(=O)O)NC(=O)c2cc(N3CCC(N)C3)nc(-c3ccccc3)n2)CC1` (stereo partly specified): in data set [1], the “Ratio IC50” value turned out to be 1.1. The Activity in the data set with Platelet [2] is reported as below 30%; in the data set with Platelet [11], below 70%. In addition, the “inhibition (INH)” value (in [3]; on Cytochrome P450 3A4 [6]; at Cytochrome P450 2D6; at Cytochrome P450 2C9; on Cytochrome P450 3A4 [8]) was “Not Active” in each case. Moreover, the solubility result in data set [4] and in data set [9] was “soluble” throughout. In addition, the Stability entry in the data set on Liver microsome [5] and in the data set on Liver microsome [7] was “Stable” each time. In addition, the IC50 was determined as 0.076 µM at P2Y purinoceptor 12 and 0.086 µM with Platelet [10] (Homo sapiens, Platelet, Plasma).
Turning to `CCOC(=O)N1CCN(C(=O)[C@H](CCC(=O)O)NC(=O)c2cc(NC(C)COC)nc(-c3ccccc3)n2)CC1` (stereo partly specified), the “Ratio IC50” value in [1] is given as 1.4. Moreover, the Activity with Platelet [2] is below 30%; in the data set with Platelet [11], below 70%. In addition, the “inhibition (INH)” value (in data set [3]; on Cytochrome P450 3A4 [6]; on Cytochrome P450 2D6; at Cytochrome P450 2C9; at Cytochrome P450 3A4 [8]) was “Not Active” throughout. For the same molecule, the solubility entry in [4] and in [9] was “soluble” in each case. The Stability entry in the data set with Liver microsome [5] and in the data set on Liver microsome [7] was “Stable” in each case. In addition, half-maximal inhibition with Platelet [10] (Homo sapiens, Platelet, Plasma) (IC50) required 0.139 µM.
For `CCOC(=O)N1CCN(C(=O)[C@H](CCC(=O)O)NC(=O)c2cc([C@H]3C[C@@H]3COC)nc(-c3ccccc3)n2)CC1` (racemic), in [1], the “Ratio IC50” value is on record as 4.9. Besides, the Activity with Platelet [2] is recorded as below 30%; in the data set with Platelet [11], below 70%. Further, the “inhibition (INH)” value (in [3]; at Cytochrome P450 3A4 [6]; at Cytochrome P450 2D6; on Cytochrome P450 2C9; at Cytochrome P450 3A4 [8]) was “Not Active” throughout. Also, the solubility entry in data set [4] and in data set [9] was “soluble” each time. The Stability result with Liver microsome [5] and in the data set on Liver microsome [7] was “Stable” each time. The concentration for half-maximal inhibition (IC50) at P2Y purinoceptor 12 came to 0.039 µM; in the data set on Platelet [10] (platelet), 0.192 µM.
With `CCOC(=O)N1CCN(C(=O)[C@H](CCC(=O)O)NC(=O)c2cc(N3CC[C@@H](O)C3)nc(-c3ccccc3)n2)CC1`, in data set [1], the “Ratio IC50” value was found to be 1.9. In addition, the Activity in the data set on Platelet [2] was below 30%; with Platelet [11], below 70%. Besides, the “inhibition (INH)” value (in data set [3]; on Cytochrome P450 3A4 [6]; on Cytochrome P450 2D6; at Cytochrome P450 2C9; at Cytochrome P450 3A4 [8]) was “Not Active” each time. The solubility result in [4] and in [9] was “soluble” each time. For the same molecule, the Stability entry in the data set with Liver microsome [5] and with Liver microsome [7] was “Stable” each time. The IC50 at P2Y purinoceptor 12 was 0.052 µM; with Platelet [10] (Homo sapiens, Platelet, Plasma) it was 0.099 µM.
With `CCOC(=O)N1CCN(C(=O)[C@H](CCC(=O)O)NC(=O)c2cc(N3CC[C@H](O)C3)nc(-c3ccccc3)n2)CC1`, the “Ratio IC50” value in data set [1] was found to be 1.5. Also, the Activity with Platelet [2] is on record as below 30%; with Platelet [11], below 70%. Moreover, the “inhibition (INH)” value (in [3]; on Cytochrome P450 3A4 [6]; on Cytochrome P450 2D6; on Cytochrome P450 2C9; on Cytochrome P450 3A4 [8]) was “Not Active” throughout. For the same molecule, the solubility entry in [4] and in data set [9] was “soluble” throughout. In addition, the Stability result with Liver microsome [5] and with Liver microsome [7] was “Stable” throughout. In addition, the IC50 worked out at 0.046 µM at P2Y purinoceptor 12 and 0.068 µM in the data set with Platelet [10] (Homo sapiens, Platelet, Plasma).
For `CCCCOC(=O)N1CCN(C(=O)[C@H](CCC(=O)O)NC(=O)c2cc([C@H]3C[C@H]3COC)nc(-c3ccccc3)n2)CC1` (racemic), the “Ratio IC50” value in data set [1] was 32. Moreover, the “inhibition (INH)” value (in data set [3]; on Cytochrome P450 3A4 [6]; at Cytochrome P450 2D6; on Cytochrome P450 2C9; at Cytochrome P450 3A4 [8]) was “Not Active” in each case. For the same molecule, the solubility result in data set [4] and in data set [9] was “soluble” throughout. Besides, the Stability entry in the data set with Liver microsome [5] and in the data set on Liver microsome [7] was “Stable” each time. For the same molecule, the half-inhibitory concentration (IC50) on P2Y purinoceptor 12 is 0.009 µM; in the data set on Platelet [10] (Homo sapiens, Platelet, Plasma), 0.287 µM.
On to `CCOC(=O)N1CCN(C(=O)[C@H](CCC(=O)O)NC(=O)c2cc(-n3cc(C)cn3)nc(-c3ccccc3)n2)CC1`, for which the “Ratio IC50” value in data set [1] is given as 12. Also, the Activity in the data set with Platelet [2] came out at 30%. For the same molecule, the “inhibition (INH)” value (in [3]; at Cytochrome P450 3A4 [6]; at Cytochrome P450 2D6; on Cytochrome P450 2C9; on Cytochrome P450 3A4 [8]) was “Not Active” each time. Besides, the solubility result in data set [4] and in [9] was “soluble” each time. In addition, the Stability result in the data set on Liver microsome [5] and in the data set on Liver microsome [7] was “Stable” each time. For the same molecule, the IC50 was determined as 0.027 µM at P2Y purinoceptor 12 and 0.318 µM in the data set with Platelet [10] (Homo sapiens, Platelet, Plasma).
